Molecules are shown by their SMILES. In all, about 2,500 compounds went through this assay and about 1,200 (48%) were called active. The set was probably picked from earlier hits. This is one part of the list. A number with no mark means an inactive call.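 How the source made its calls: active means mean activation above the low control average plus 3 SD, as set in the primary screen (cut at about 12% in these data); inactive means the rest.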

This assay has as its target Troponin I, cardiac muscle (Homo sapiens) + Troponin T, cardiac muscle (Homo sapiens) + Troponin C, slow skeletal and cardiac muscles (Homo sapiens) (UniProt P19429+P45379+P63316). In words: calcium sensitizers of cardiac thin filaments – biochemical, IANBD-TnC fluorescence, triplicate, confirmation (AID 504383).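 Further: 0% = DMSO at 0.472 mM calcium and 100% = DMSO at 2.9 mM calcium.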 The note with it: IANBD-labeled cardiac RTF, Ca2+ sensitivity fluorescence; at 7.2 µM; hits give high values; scaled from EC20 to saturating calcium; tested at EC20 calcium, 0.472 mM. In a few lines: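 Assay system: labelled regulated thin filaments / Timing: 15 min at 25 °C / Detection: fluorescence intensity of labelled filaments / Measure: fluorescence gain scaled between EC20 and EC100 calcium controls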
Take `O=C(NCc1csc2ccccc12)Nc1cc(Cl)cc(Cl)c1`: the activation was 7.6%.

As for `Cc1ccc[n+](-c2nc3ccccc3nc2[N-]S(=O)(=O)c2ccccc2)c1`, the activation was 55.5% (active).

Take `N=c1n(Cc2ccccc2)c2ccccc2n1CC(O)c1ccco1` (stereo not drawn): the activation is 29.1% (active).

With `CC[n+]1c(/C=C/N(C)c2ccccc2)oc2ccccc21`, the activation was 0.87%.

In the case of `O=C1CCC(=O)N(O)CCCCCNC(=O)CCC(=O)N(O)CCCCNC(=O)CCC(=O)N(O)CCCCCN1`, the activation was 1.89%.

Consider `CC(Sc1nnc(NCc2ccccc2)s1)C(=O)Nc1ccc2c(c1)C(=O)c1ccccc1C2=O` (stereo not drawn), for which the activation is 137% (active).

For `Cc1cc(NC(=O)CN2C(=O)[C@@H]3[C@H](C2=O)[C@@H]2C[C@H]3C(Br)C2Br)no1` (stereo partly drawn), the activation was 40% (active).

In the case of `C=CCn1c(C)c(/C=C/c2cc[n+](C)cc2)c2ccccc21`, the activation is 38.7% (active).

For `CCOc1ccc(NC(=O)C2CCN(S(=O)(=O)c3cccnc3)CC2)cc1`, the activation is 0.88%.

For the compound `CC1=Nc2ccccc2/C1=C\c1nc(-c2ccc(C(F)(F)F)cc2)oc1O`, the activation is 7.9%.

As for `CN(C)CCNc1ccc2ncn3c4ccc(O)cc4c(=O)c1c23`, the activation was 11.4%.

For the compound `COc1ccccc1C(=O)Nc1nnn(C)n1`, the activation is 10%.

As for `COc1ccccc1N1CCN(C(=O)c2ccc(Cn3c(=O)[nH]c4ccsc4c3=O)cc2)CC1`, the activation is 125% (active).

Consider `Cc1noc(C)c1C(=O)Nc1nc2ccccc2s1`, for which the activation is 28.4% (active).

For `O=C1c2ccccc2C(=O)N1CC1=NCCc2ccccc21`, the activation is 11.2%.

Consider `CN1CCc2c(sc3c2C(=O)NC(c2ccco2)N3)C1` (stereo not drawn), for which the activation was 1.53%.

Consider `COc1ccc(NC(C)=O)cc1NC(=O)C1CCCN1C(=O)c1cccs1` (stereo not drawn), for which the activation is 6.06%.

As to `CCCCNC(=O)Nc1nnc(-c2ccccc2)o1`, the activation was 10.1%.

As to `O=C(C1=C(O)C(=O)N(CCN2CCOCC2)C1c1ccc([N+](=O)[O-])cc1)c1cccs1` (stereo not drawn), the activation was 188% (active).

With `CN(C)c1ccc(/C=C(/C#N)C(=O)NCc2ccccc2)o1`, the activation was 12.4% (active).

As for `CN(C)NC(=S)Nc1ccc(S(=O)(=O)N2CCCCC2)cc1`, the activation was 19.8% (active).

Regarding `CN(C)/C=C1\SC(=S)N(c2ccc(Br)cc2)C1=O`, the activation is 75.9% (active).

Turning to `O=C(Cc1ccc(Cl)cc1)NNS(=O)(=O)c1ccc([N+](=O)[O-])cc1`, the activation was 275% (active).

Take `CC(C)CN(C(=O)CCCc1nc2ccccc2c(=O)[nH]1)c1c(N)n(Cc2ccccc2)c(=O)[nH]c1=O`: the activation is 8.94%.

On to `CCCOc1ccc(N)cc1N`, for which the activation is 10.4%.

As for `NS(=O)(=O)c1ccc(-c2ccc(/C=C3\SC(=S)N(C4CCS(=O)(=O)C4)C3=O)o2)cc1` (stereo not drawn), the activation is 17.8% (active).

For the compound `CCOC(=O)c1c(NC(=O)c2ccno2)c2cc([N+](=O)[O-])ccc2n1C`, the activation was 4.78%.

On to `CC(C)(C)C1(O)CC(C(F)(F)F)=NN1C(=O)CCCc1ccccc1` (stereo not drawn), for which the activation is 3.64%.

As to `O=C(O)CCCN1C(=O)/C(=C/c2cn(-c3ccccc3)nc2-c2cccs2)SC1=S`, the activation was 150% (active).

Turning to `O=C(NCc1ccccc1)C1(c2cccc(F)c2)CCCC1`, the activation is 6.54%.

Consider `O=C1CC(/C=C/c2ccco2)=Nc2ccccc2N1`, for which the activation is 7.68%.

As to `CCCN1CC=C2C(C#N)=C(N)C(C#N)(C#N)C(c3cc(OC)ccc3OC)C2C1` (stereo not drawn), the activation is 2.79%.

On to `CCOc1cccc(NC(=O)/C(C#N)=C\c2cn(CC(=O)O)c3ccccc23)c1`, for which the activation is 7.03%.

As to `CN(C)c1ccc(/C=C/c2cc[n+](C)cc2)cc1`, the activation was 28.1% (active).

As for `COc1ccc(/C=C2\SC(=O)N(CCC(=O)N3CCN(C)CC3)C2=O)cc1`, the activation is 5.35%.

For the compound `CCN1/C(=C/c2ccc3cc(C)cc(C)c3[n+]2CC)Sc2cc(C)ccc21`, the activation was 14.7% (active).

In the case of `COc1ccc(/C=C2\SC(c3ccc(C)cc3)=NC2=O)cc1OC`, the activation is 12.9% (active).

Regarding `CCCN1CCc2c(sc(NC(=S)NC(=O)c3ccccc3)c2C#N)C1`, the activation is 270% (active).

As to `COc1cccc(/C=N/Nc2nnc3c(n2)[nH]c2ccccc23)c1OC`, the activation is 13.1% (active).

Turning to `CCOC(=O)c1ccc(-n2c(CCC(=O)O)ccc2-c2cccs2)cc1`, the activation was 2.47%.

For the compound `COc1ccc(C(=O)/C=C/c2cn(CC(O)CN3CCN(C)CC3)c3ccccc23)cc1OC` (stereo not drawn), the activation was 133% (active).

For `COc1ccccc1NS(=O)(=O)c1cc([N+](=O)[O-])ccc1N/N=C/c1c(C)[nH]c2ccccc12`, the activation is 27.9% (active).

Regarding `CC1CCN(S(=O)(=O)c2ccc(N=NC3=C(O)CC(C)(C)CC3=O)cc2)CC1`, the activation was 11.9% (active).

On to `Brc1ccc2[nH]c3nc(SCCN4CCOCC4)nnc3c2c1`, for which the activation was 6.16%.

For `COc1ccc(C2C(C#N)=C(N)SC(N)=C2C#N)cc1OC`, the activation is 6.65%.

Regarding `COc1ccc(NC(=O)Cc2ccccc2)cn1`, the activation is 9.43%.

For `O=C(CN1C(=O)c2ccccc2C1=O)NCc1ccc(N2CCOCC2)cc1`, the activation is 12.4% (active).

In the case of `CCCCOC(=O)Cn1c2ccc(OC)cc2c2nc3ccccc3nc21`, the activation was 12.9% (active).

With `COc1ccc2cc(CN(CC3CCCO3)C(=S)NCc3ccco3)c(=O)[nH]c2c1` (stereo not drawn), the activation is 1.66%.

Regarding `COc1ccc(CNC(=O)c2cc3c(s2)CS(=O)C3)cc1` (stereo not drawn), the activation is 6.8%.

As for `CN1CCN(C(=O)c2cc3ccccc3[nH]2)CC1`, the activation is 6.99%.

On to `Cc1ccc(S(=O)(=O)c2cccc(S(=O)(=O)N3CCOCC3)c2)cc1S(=O)(=O)N1CCOCC1`, for which the activation was 20.6% (active).

Turning to `CC1(C)C2CCC(C2)C1(C)N=C1OC(CCl)CS1` (stereo not drawn), the activation was 3.58%.

Regarding `C#Cc1ccc([C@@H]2C=C(C(=O)OCC=C)O[C@H](OCCCCO)C2)cc1`, the activation was 9.72%.

As for `CCOc1ccc(NC(=O)COC(=O)CCN2C(=O)C3CC=CCC3C2=O)cc1OCC` (stereo not drawn), the activation was 8.79%.

Take `Cc1ccc(NC(=O)CN(C)c2ccc(S(=O)(=O)N3CCCC3)cn2)cc1`: the activation was 94.3% (active).

On to `N#Cc1c(-c2ccccc2F)cc(C2CC2)nc1SCC(=O)c1cccs1`, for which the activation was 14.3% (active).

On to `Cn1c(/C(C#N)=C(\O)CN2CCN(Cc3ccccc3)CC2)nc2ccccc21`, for which the activation is 7.65%.

As to `C#CCOCCOCCOCCNc1nc(N2CCN(C(=O)Cn3cc(CCCCN)nn3)CC2)nc(N2CCN(C(=O)Cn3cc(CC(C)O)nn3)CC2)n1` (stereo not drawn), the activation was 5.79%.

For `Fc1ccc(CN2CCCN(C(=S)Nc3ccc(F)cc3)CC2)cc1`, the activation is 54% (active).

Turning to `CCc1ccccc1SCc1noc(C(=O)NCC2CCCO2)c1C(=O)O` (stereo not drawn), the activation was 10.6%.

`Nc1ccc2c3c(cccc13)CC2`: the activation is 6.56%.

Regarding `Cc1noc(NS(=O)(=O)c2ccc(NC(=O)CSc3nc4c(cc3C#N)CCC4)cc2)c1C`, the activation was 12.5% (active).

Consider `CCn1cc(/C=C/c2cc[n+](C)cc2)c2ccccc21`, for which the activation was 12.4% (active).

With `NC(=O)c1ccccc1N/C=C/C(=O)c1ccc(Cl)cc1Cl`, the activation was 19% (active).

For the compound `Cc1ccc[n+](-c2nc([O-])sc2C=O)c1`, the activation was 64.2% (active).

As for `CN1/C(=C\C=C2/SC(=S)N(CC(=O)O)C2=O)C(C)(C)c2ccccc21`, the activation was 7.05%.

For `COC(=O)Cn1c(C)c(/C=C/c2cc[n+](C)cc2)c2ccccc21`, the activation was 12.8% (active).

With `O=c1c(O)c(-c2cccs2)oc2ccc(Cl)cc12`, the activation was 4.87%.

As for `Nc1nc(SCC(=O)Nc2ccc(Cl)cc2)[nH]c(=O)c1-c1ccccc1`, the activation was 5.51%.

Turning to `CCCCc1ccc(NC(=O)c2cnccn2)cc1`, the activation is 22.1% (active).

For the compound `N#CC1(C#N)C(c2ccccc2)OC23CCCCC2C1(C#N)C(=N)O3` (stereo not drawn), the activation was -2.46%.

In the case of `Cc1cc(C)nc(NS(=O)(=O)c2ccc(NC(=O)CSc3nc4ccccc4[nH]3)cc2)n1`, the activation was 8.08%.

Regarding `C/C(=N\Nc1ccc([N+](=O)[O-])cc1[N+](=O)[O-])c1cccnc1`, the activation is 17% (active).

Regarding `CCOC(=O)C1(Cc2cccc(OC)c2)CCCN(Cc2nccn2CC)C1` (stereo not drawn), the activation was 6.61%.

With `CN1CCCN(Cc2cccc3ccccc23)CC1`, the activation is 9.8%.

For `c1ccc(CCCN2CCN(c3ccccc3)CC2)cc1`, the activation was 7.15%.

Take `Cc1cccc(NC(=S)Nc2ccc(N3CCOCC3)cc2)c1C`: the activation was 5.72%.

For the compound `CC(C)(C)OC(=O)[C@H](Cc1ccccc1)NC(=O)c1nc[nH]c1C(=O)NCc1ccccc1`, the activation was 25.1% (active).

With `COc1cc(OC)cc(C(=O)N(Cc2ccco2)c2c(N)n(Cc3ccccc3)c(=O)[nH]c2=O)c1`, the activation was 7.79%.

Take `CN1CC=C2C(C#N)=C(N)C(C#N)(C#N)[C@H](c3cccs3)[C@H]2C1`: the activation was 13.3% (active).

Regarding `CCc1nc(Nc2ccc(O)cc2)c2oc3ccccc3c2n1`, the activation was 56.6% (active).

Take `O=C(Cn1cc(/C=N/NC(=O)c2cccc3ccccc23)c2ccccc21)Nc1ccc(F)cc1`: the activation is 56.1% (active).

`CC[n+]1c(/C=C/N(C)c2ccccc2)oc2ccc(F)cc21`: the activation was 14.5% (active).

As to `NC(=O)NC(Cc1ccccc1)C(=O)NCC1(N2CCCCC2)CCCCC1` (stereo not drawn), the activation is 9.4%.

Regarding `CCCn1c(=O)c(C(=O)NNC(=O)c2ccccc2[N+](=O)[O-])c(O)c2ccccc21`, the activation was 18.9% (active).

As to `CC(=O)C1=C(C)N(Cc2ccccc2)C(=O)N[C@@H]1c1cccc(C(F)(F)F)c1`, the activation is 8.59%.

Take `Cc1ccc(S(=O)(=O)Nc2ccccc2N(C)S(=O)(=O)c2ccc(C)cc2)cc1`: the activation is 9.04%.

On to `CC1=C(C#N)C(=O)OC(C)(C)C1`, for which the activation was 10.4%.

As to `COc1ccc(/C=C/C=C2\N=C(SC)SC2=O)cc1`, the activation is 6.95%.

As to `CC(OC(=O)/C(C#N)=C/c1ccc(N(C)C)cc1)C(=O)N(C)c1ccccc1` (stereo not drawn), the activation was 17.5% (active).

In the case of `O=C(CCc1ccc(S(=O)(=O)NCCc2ccccc2)cc1)N1CCN(Cc2ccc3c(c2)OCO3)CC1`, the activation was 1.31%.

Regarding `CC1CC(C)(C)NC(=S)N1CCCC(=O)Nc1ccccc1F` (stereo not drawn), the activation is -0.32%.

The record behind these values is PubChem BioAssay AID504383 (The Scripps Research Institute Molecular Screening Center, 2011).
